Experimental data reported in ChEMBL document CHEMBL4425108, “A Selective and Slowly Reversible Inhibitor of l-Type Amino Acid Transporter 1 (LAT1) Potentiates Antiproliferative Drug Efficacy in Cancer Cells” (J Med Chem, 2016).
Calls of active or inactive are those of the source. The calls are words filed in the database; no cut-off is given here.

Key:
[1] = AUC (0 to 480 min) in mouse liver at 23 umol/kg, ip administered as bolus by LC-MS analysis; format: ADME, organism-based; set-up: dose 23 umol/kg, time < 8 hr, route intraperitoneal; settings: in vivo, 8 h
Method in brief: (§1)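 Male adult mice (25 ± 5 g) given a single i.p. bolus at 23 µmol/kg. The dosing solution was 1.36 mM in 10% (v/v) DMSO, 20% (w/v) hydroxypropyl-β-cyclodextrin and 0.9% NaCl. Animals were decapitated at seven time points from 10 to 480 min. Plasma and tissues were acetonitrile-precipitated with repaglinide internal standard and analysed by LC-MS. Parameters were derived from concentration–time data, mean ± SEM (n=3).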

[2] = target: T1, Large neutral amino acids transporter small subunit 2 (Homo sapiens) (UniProt Q9UHI5); test: Competitive inhibition of [14C]-L-alanine uptake at LAT2 in human MCF7 cells at 25 uM preincubated for 5 mins followed by addition of substrate measured during 5 mins by liquid scintillation counting; format: cell-based
T1 sequence (whole entry): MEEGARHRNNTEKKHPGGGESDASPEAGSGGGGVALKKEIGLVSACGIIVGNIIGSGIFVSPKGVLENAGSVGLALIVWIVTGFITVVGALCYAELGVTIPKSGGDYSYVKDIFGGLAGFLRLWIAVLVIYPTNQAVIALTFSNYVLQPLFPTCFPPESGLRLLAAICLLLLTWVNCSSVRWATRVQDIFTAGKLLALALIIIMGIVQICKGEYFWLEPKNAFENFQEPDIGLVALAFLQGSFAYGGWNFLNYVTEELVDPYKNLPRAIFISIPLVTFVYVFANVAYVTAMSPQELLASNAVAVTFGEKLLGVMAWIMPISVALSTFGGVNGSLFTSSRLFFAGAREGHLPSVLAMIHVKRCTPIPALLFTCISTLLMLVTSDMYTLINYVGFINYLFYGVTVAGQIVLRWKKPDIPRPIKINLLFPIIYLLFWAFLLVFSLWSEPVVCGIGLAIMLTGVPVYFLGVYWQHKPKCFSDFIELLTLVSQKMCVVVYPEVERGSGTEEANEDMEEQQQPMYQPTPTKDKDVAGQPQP

[3] = AUC (0 to 480 min) in mouse plasma at 23 umol/kg, ip administered as bolus by LC-MS analysis; format: ADME, organism-based; set-up: dose 23 umol/kg, time < 8 hr, route intraperitoneal; settings: in vivo, 8 h; method in brief: as §1
[4] = system: MCF7; test: Antiproliferative activity against human MCF7 cells assessed as reduction in cell viability at 100 measured after 48 hrs by resazurin dye-based fluorimetric analysis; format: functional
Method in brief: (§2)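 MCF-7 cells were seeded at 2 × 10^4 cells/well on collagen-coated plates and treated one day later. Agents were given alone or combined (25 or 100 µM with 100 µM partner drug) in growth medium for 3 days. Viability was read daily by resazurin fluorescence (ex 560/em 590 nm) and expressed relative to untreated controls.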

[5] = AUC (0 to 480 min) in mouse heart at 23 umol/kg, ip administered as bolus by LC-MS analysis; format: ADME, organism-based; set-up: dose 23 umol/kg, time < 8 hr, route intraperitoneal; settings: in vivo, 8 h; method in brief: as §1
[6] = target: T2, Large neutral amino acids transporter small subunit 1 (Homo sapiens, UniProt Q01650); test: Competitive binding to LAT1 in human MCF7 cells at 100 uM after 30 mins in presence of OATP 1B1/1B3 inhibitor rifampicin by HPLC analysis; format: cell-based
T2 sequence (Q01650 whole entry): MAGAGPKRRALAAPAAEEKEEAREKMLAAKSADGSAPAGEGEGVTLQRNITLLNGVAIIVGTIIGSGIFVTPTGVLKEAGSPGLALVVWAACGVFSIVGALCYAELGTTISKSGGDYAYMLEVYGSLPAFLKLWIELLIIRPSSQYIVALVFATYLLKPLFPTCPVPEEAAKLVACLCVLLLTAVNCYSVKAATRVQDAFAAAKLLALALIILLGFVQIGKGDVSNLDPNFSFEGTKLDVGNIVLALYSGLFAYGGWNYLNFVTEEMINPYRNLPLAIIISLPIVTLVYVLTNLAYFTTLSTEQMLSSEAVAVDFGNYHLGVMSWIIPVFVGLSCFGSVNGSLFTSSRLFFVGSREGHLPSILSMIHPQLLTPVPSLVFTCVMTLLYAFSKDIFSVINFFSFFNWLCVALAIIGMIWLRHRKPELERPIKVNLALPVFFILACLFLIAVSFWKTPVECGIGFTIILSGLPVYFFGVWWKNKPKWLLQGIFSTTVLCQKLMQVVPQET
Method in brief: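 MCF-7 cells incubated 30 min at 37 °C in HBSS (pH 7.4) holding 100 µM test compound plus 500 µM competitor. Cells washed three times with ice-cold HBSS and lysed in 0.1 M NaOH. Cell-associated compound measured by HPLC against a lysate-spiked standard curve and normalised to protein. Mean ± SD, n=3.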

[7] = target: T2, Large neutral amino acids transporter small subunit 1; test: Drug uptake in human MCF7 cells assessed as LAT1 mediated drug transport per mg of protein at 100 uM measured 5 mins after warm wash by HPLC analysis; format: ADME, cell-based; settings: mcf7, 5 min
Method in brief: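 MCF-7 monolayers were incubated with 100 µM compound in HBSS at 37 °C for 5 or 30 min. Cells got three washes with ice-cold or warm (37 °C) HBSS; in the warm 30 min arm they were washed after 5 min and again after 30 min. Lysates (0.1 M NaOH) were quantified by HPLC-UV against a spiked lysate standard curve and normalised to protein (Bio-Rad assay).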

[8] = Terminal half life in mouse kidney at 23 umol/kg, ip administered as bolus by LC-MS analysis; format: ADME, organism-based; settings: read-out: beta t1/2; method in brief: as §1
[9] = AUC (0 to 480 min) in mouse kidney at 23 umol/kg, ip administered as bolus by LC-MS analysis; format: ADME, organism-based; set-up: time < 8 hr, dose 23 umol/kg, route intraperitoneal; settings: in vivo, 8 h; method in brief: as §1
[10] = fCmax in mouse brain at 23 umol/kg, ip administered as bolus by LC-MS analysis; format: ADME, organism-based; settings: in vivo
Method in brief: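 Male mice (25 ± 5 g) dosed i.p. as a bolus at 23 µmol/kg in DMSO/hydroxypropyl-β-cyclodextrin/saline vehicle, sampled at time points 10–480 min; plasma and tissue homogenates (1:3 water) analysed by LC-MS. […] Mean ± SEM.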

[11] = target: T2, Large neutral amino acids transporter small subunit 1; test: Inhibition of LAT1 in human MCF7 cells assessed as potentiation of bestatin-induced antiproliferative activity by measuring reduction in cell viability at 100 uM measured after 48 hrs by resazurin dye-based fluorimetric analysis
Method in brief: (§3)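 MCF-7 cells seeded 2 × 10^4/well on collagen-coated plates, treated one day later in growth medium with inhibitor (25 or 100 µM) plus bestatin or cisplatin (100 µM) for up to 3 days. Viability read daily by resazurin fluorescence (ex 560/em 590 nm). Viability is treated relative to untreated control. Mean ± SD, n=3.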

[12] = system: MCF7; test: Antiproliferative activity against human MCF7 cells assessed as reduction in cell viability at 25 measured after 48 hrs by resazurin dye-based fluorimetric analysis; format: functional; method in brief: as §2
[13] = target: T2, Large neutral amino acids transporter small subunit 1; test: Inhibition of LAT1 in human MCF7 cells assessed as potentiation of bestatin-induced antiproliferative activity by measuring reduction in cell viability at 25 uM measured after 24 hrs by resazurin dye-based fluorimetric analysis; method in brief: as §3
[14] = Cmax in mouse heart at 23 umol/kg, ip administered as bolus by LC-MS analysis; format: ADME, organism-based; set-up: dose 23 umol/kg, route intraperitoneal; settings: in vivo; method in brief: as §1
[15] = system: Mus musculus; test: Binding affinity to LAT1 in mouse brain assessed as inhibition of [14C]-L-leucine uptake at 23 umol/kg, ip measured 180 mins post perfusion with [14C]-L-leucine; format: functional; settings: 3 h
Method in brief: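 Mice under ketamine/xylazine anaesthesia had the right common carotid artery cannulated. Brains were perfused at 37 °C, 2.5 mL/min, for 30 s with 0.157 µM [14C]-L-leucine, then 2 s with analyte-free buffer at 4 °C. Perfusion took place 10 or 180 min after 23 µmol/kg i.p. dosing.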

[16] = target: Large neutral amino acids transporter small subunit 1 (Mus musculus, UniProt Q9Z127); test: Drug uptake in mouse brain assessed as LAT1-mediated unidirectional transfer constant measured after perfusion; format: ADME, tissue-based; settings: in vivo
Large neutral amino acids transporter small subunit 1 (Mus musculus, UniProt Q9Z127), sequence (Q9Z127 whole entry, the tested form may be a part): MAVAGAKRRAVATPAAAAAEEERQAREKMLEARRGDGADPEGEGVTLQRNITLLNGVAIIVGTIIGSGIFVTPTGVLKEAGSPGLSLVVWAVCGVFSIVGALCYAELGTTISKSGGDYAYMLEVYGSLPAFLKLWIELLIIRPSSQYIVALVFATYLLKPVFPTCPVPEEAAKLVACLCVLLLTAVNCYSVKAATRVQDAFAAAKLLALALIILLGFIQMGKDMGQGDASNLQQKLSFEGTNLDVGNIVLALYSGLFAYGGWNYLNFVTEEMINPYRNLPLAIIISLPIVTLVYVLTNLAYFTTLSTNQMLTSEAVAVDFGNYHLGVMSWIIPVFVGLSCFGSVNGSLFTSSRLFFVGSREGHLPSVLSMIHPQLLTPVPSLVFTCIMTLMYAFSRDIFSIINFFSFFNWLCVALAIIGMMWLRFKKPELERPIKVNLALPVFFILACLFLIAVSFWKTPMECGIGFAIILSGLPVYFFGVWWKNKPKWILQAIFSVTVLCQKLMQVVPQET
Method in brief: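 In situ brain perfusion in anaesthetised male mice used 100 µM compound at 37 °C, 2.5 mL/min, for 60 s, then 2 s drug-free buffer at 4 °C. Kin = Qtot/(Cpf × T); mean ± SD, n=3.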

[17] = Fraction unbound in mouse liver at 23 umol/kg, ip administered as bolus by LC-MS analysis; format: ADME, organism-based
Method in brief: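 Unbound fraction was measured by equilibrium dialysis at 100 µM in mouse plasma and in brain, liver, kidney, heart and prostate homogenates.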

[18] = target: T2, Large neutral amino acids transporter small subunit 1; test: Inhibition of LAT1 in human MCF7 cells assessed as potentiation of cisplatin-induced antiproliferative activity by measuring reduction in cell viability at 100 uM measured after 24 hrs by resazurin dye-based fluorimetric analysis; method in brief: as §3

- AUC [1]: 1930 nmol/g/min
- inhibition [2]: inactive
- AUC [3]: 795 nmol/min/mL
- AUC [5]: 249 nmol/g/min
- Activity [6]: Active
- Drug uptake [7]: 1.43 nmol/mg
- half-life [8]: 41.8 min
- AUC [9]: 1426 nmol/g/min
- fCmax [10]: 0.02 nmol/g
- Cmax [14]: 4.9 nmol/g
- Kin [16]: 8.2 ×10⁻⁵ ml/s/g
- fraction unbound [17]: 0.0098
SMILES: CNC(=O)COc1ccc(-c2c(C#N)c(NC(=O)c3cccc(C[C@H](N)C(=O)O)c3)n3c(nc4ccccc43)c2C#N)cc1
- Activity [4]: 14.8%
- Activity [11]: 42.7%
- Activity [12]: inactive
- Activity [13]: 24.7%
- inhibition in vivo at 23 µmol/kg [15]: 14%
- Activity [18]: 65%
